According to ChEMBL document CHEMBL1140383, “Synthesis of 5-nitro-2-furancarbohydrazides and their cis-diamminedichloroplatinum complexes as bitopic and irreversible human thioredoxin reductase inhibitors” (J Med Chem, 2005):
pIC50, pKi: −log10 of the molar value. Values belong to the compound of their own block, whether it stands above or below them.

Assays:
Thioredoxin reductase [1] = target: T1, Thioredoxin reductase (Homo sapiens, UniProt Q16881+Q9NNW7+Q86VQ6); test: Inhibitory concentration against wild type mutant human thioredoxin reductase (Sec498Cys) (100 nM) pre-incubated for 10 min at 25 degree C in buffer in the presence of 200 uM NADPH; format: protein assay
Outline: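 Recombinant hTrxR Sec498Cys (100 nM) preincubated 10 min at 25 °C with 200 μM NADPH and inhibitor in potassium phosphate/EDTA buffer, pH 7.4. Started with 3 mM DTNB; absorbance read at 412 nm. DMF controls. IC50 from dose–response curves, mean of at least three determinations.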

Calu-6 [2] = test: Inhibitory concentration against Calu-6 cell line; format: functional, cell-based, Homo sapiens
Outline: (§1)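 Human tumour lines grown in DMEM at 37 °C under 5% CO2, seeded in 96-well plates. Dosed next day in quadruplicate with 1:2 serial dilutions, 50 to 0.8 μg/mL; platinum complexes from DMF stock, cisplatin in water. After 96 h cells fixed in 3% formaldehyde and stained with 1% crystal violet, absorbance at 595 nm. For MCF-7 the dye was eluted with ethanol/1% acetic acid before reading. IC50 from fitted dose–response curves.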

MCF7 [3] = test: Inhibitory concentration against MCF-7 cell line; format: functional, cell-based, Homo sapiens; outline: as §1
Thioredoxin reductase [4] = target: T1, Thioredoxin reductase; test: Inhibitory concentration against wild type mutant human thioredoxin reductase (Sec498Cys) (1.3 uM) pre-incubated for 10 min at 25 degree C in buffer in the presence of 100 uM NADPH; format: protein assay
Outline: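 Recombinant hTrxR Sec498Cys (1.3 μM) preincubated 10 min at 25 °C with 100 μM NADPH and inhibitor in potassium phosphate/EDTA buffer, pH 7.4. Reaction started with 20 μM hTrxC72S; NADPH oxidation read at 340 nm. DMF controls. IC50 from dose–response curves, at least three determinations.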

Thioredoxin reductase [5] = target: T1, Thioredoxin reductase; test: Inhibitory concentration against wild type human thioredoxin reductase; format: protein assay
Outline: (§2)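 Placental wt-hTrxR (5 nM) preincubated 10 min at 25 °C with 200 μM NADPH and inhibitor (from 10 mM DMF stock) in 100 mM potassium phosphate, 2 mM EDTA, pH 7.4. Started with 3 mM DTNB; TNB formation read at 412 nm. DMF controls. IC50 from dose–response curves, mean of at least three determinations.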

Thioredoxin reductase [6] = target: T1, Thioredoxin reductase; test: Inhibitory concentration against wild type human thioredoxin reductase (5 nM) pre-incubated for 10 min at 25 degree C in buffer in the presence of 200 uM NADPH; format: protein assay; outline: as §2
Thioredoxin reductase [7] = target: T1, Thioredoxin reductase; test: Inhibitory concentration against wild type human thioredoxin reductase (30 nM) pre-incubated for 10 min at 25 degree C in phosphate buffer in the presence of 100 uM NADPH; format: protein assay
Outline: as §2, with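 “(30” for “(5”, “100” for “200”, “20 μM hTrxC72S; NADPH oxidation” for “3 mM DTNB; TNB formation”, “340” for “412”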

SK-MEL-25 [8] = test: Inhibitory concentration against SK-MEL-25 cell line; format: functional, cell-based, Homo sapiens; outline: as §1
Thioredoxin reductase [9] = target: T1, Thioredoxin reductase; test: Inhibitory concentration against wild type mutant human thioredoxin reductase (hTrxRdelta-16) pre-incubated for 10 min at 25 degree C in buffer in the presence of 200 uM NADPH; format: protein assay
Outline: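 Truncated recombinant hTrxRΔ-16 preincubated 10 min at 25 °C with 200 μM NADPH and inhibitor in potassium phosphate/EDTA buffer, pH 7.4. Reaction started with 3 mM DTNB; TNB formation read at 412 nm. DMF controls. IC50 from dose–response curves.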

MCF7 [10] = test: Ratio of inhibition by compound against MCF-7 cell line to inhibition by cisPt against MCF-7 cell line; format: functional, cell-based; conditions: Homo sapiens
Outline: (§3)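 Cytotoxicity in DMEM at 37 °C, 5% CO2, quadruplicate 1:2 dilutions (50 to 0.8 μg/mL), 96 h, crystal violet read at 595 nm. Value is the ratio of the complex IC50 to the cisplatin IC50 measured on the same line.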

Calu-6 [11] = test: Ratio of inhibition by compound against Calu-6 cell line to inhibition by cisPt against Calu-6 cell line; format: functional, cell-based; conditions: Homo sapiens; outline: as §3
SK-MEL-25 [12] = test: Ratio of inhibition by compound against SK-MEL-25 cell line to inhibition by cisPt against SK-MEL-25 cell line; format: functional, cell-based; conditions: Homo sapiens; outline: as §3
Thioredoxin reductase [13] = target: T1, Thioredoxin reductase; test: Inhibitory concentration agains human thioredoxin reductase; format: protein assay
Outline: (§4)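 Human TrxR purified from placenta, 5 nM in the DTNB assay or 30 nM in the Trx assay. Enzyme was preincubated 10 min at 25 °C in 100 mM potassium phosphate, 2 mM EDTA, pH 7.4, with NADPH and inhibitor (DMF stock; DMF controls). DTNB assay: 200 μM NADPH, started with 3 mM DTNB, A412. Trx assay: 100 μM NADPH, started with 20 μM hTrxC72S, A340. IC50 from dose–response curves, ≥3 determinations.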

Thioredoxin reductase [14] = target: T1, Thioredoxin reductase; test: Inhibitory concentration against human thioredoxin reductase; format: protein assay; outline: as §4
[15] = target: T2, Glutathione reductase, mitochondrial (Homo sapiens, UniProt P00390); test: Inhibitory concentration against human glutathione reductase
T2 sequence (P00390 whole entry): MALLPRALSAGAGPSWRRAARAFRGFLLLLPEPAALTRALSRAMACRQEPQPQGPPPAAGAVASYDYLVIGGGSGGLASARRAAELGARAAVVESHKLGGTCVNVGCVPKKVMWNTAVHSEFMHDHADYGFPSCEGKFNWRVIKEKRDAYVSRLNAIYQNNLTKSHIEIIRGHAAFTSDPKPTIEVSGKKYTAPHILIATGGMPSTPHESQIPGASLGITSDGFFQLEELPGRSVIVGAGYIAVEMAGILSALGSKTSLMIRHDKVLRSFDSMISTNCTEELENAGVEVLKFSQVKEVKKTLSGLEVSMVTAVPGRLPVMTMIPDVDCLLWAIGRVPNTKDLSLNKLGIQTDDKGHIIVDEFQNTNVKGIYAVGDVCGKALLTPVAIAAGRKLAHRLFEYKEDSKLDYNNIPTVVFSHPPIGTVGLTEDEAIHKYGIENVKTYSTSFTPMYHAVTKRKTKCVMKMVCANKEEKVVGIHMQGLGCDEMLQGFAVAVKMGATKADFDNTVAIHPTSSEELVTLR

Thioredoxin reductase [16] = target: T1, Thioredoxin reductase; test: Inhibitory concentration (25 uM) against human thioredoxin reductase; format: protein assay
Outline: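 Placental hTrxR screen in 100 mM sodium phosphate, 2 mM EDTA, pH 7.0. Mix held 500 μM NADPH, 200 μM DTNBA and 25 μM inhibitor. Reaction started with native enzyme. Thionitrobenzamide formation read at 416 nm over time, with and without inhibitor.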

- pIC50 (Thioredoxin reductase [1]): 3.89
- pIC50 (Calu-6 [2]): 4.56
- pIC50 (MCF7 [3]): 4.27
- pIC50 (Thioredoxin reductase [4]): 4.42
- pKi (Thioredoxin reductase [5]): 6.56
- pIC50 (Thioredoxin reductase [6]): 6.96
- pIC50 (Thioredoxin reductase [7]): 6.92
- pIC50 (SK-MEL-25 [8]): 4.82
- pIC50 (Thioredoxin reductase [9]): 3.84
Compound: 2-(2-Amino-ethylamino)-N-(7-{2-[N'-(5-nitro-furan-2-carbonyl)-hydrazino]-2-oxo-ethyl}-naphthalen-2-yl)-acetamide; compound with GENERIC INORGANIC NEUTRAL COMPONENT [listing 1 of 2 here]

Compound: 2-(2-Amino-ethylamino)-N-(7-{2-[N'-(5-nitro-furan-2-carbonyl)-hydrazino]-2-oxo-ethyl}-naphthalen-2-yl)-acetamide; compound with GENERIC INORGANIC NEUTRAL COMPONENT [listing 2 of 2 here]
- Ratio (MCF7 [10]): 0.8
- Ratio (Calu-6 [11]): 15.3
- Ratio (SK-MEL-25 [12]): 3

Compound: O=C1C=CC(=O)c2c(O)ccc(O)c21 [NAPHTHAZALIN]
- IC50 (Thioredoxin reductase [13]): 20 µM

Compound: O=C1C=CC(=Nc2cc(Cl)c(O)c(Cl)c2)C=C1 [DICHLOROPHENOL INDOPHENOL]
- IC50 (Thioredoxin reductase [14]): 25 µM

- pIC50 (Thioredoxin reductase [6]): 4.74
- pIC50 [15]: 5.39
- pIC50 (Thioredoxin reductase [9]): 3.67
- IC50 (Thioredoxin reductase [16]): 16 µM
Compound: O=C(Cc1ccc2ccccc2c1)NNC(=O)c1ccc([N+](=O)[O-])o1
